Bioassay records: PubChem, several laboratories
S1P1 ag-PAM = activates or potentiates agonism at human S1P1 receptor; activation, % at 9.5 µM; P21453; S1P1 CRE-bla cells, forskolin, beta-lactamase FRET, potentiator mode; S1P1 agonist co-added at EC20, 2 nM; 100% = saturating reference agonist, 0% = basal; 0.57% of 56,000 active;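 active = activation above a cutoff set at the mean activation of all tested compounds plus 3 SD, cut at about 54% in these data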;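 note: forskolin at 4 µM as EC80 and the EC20 agonist is SEW2871; 100% = SEW2871 at its EC100 plus forskolin at EC80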
M1 antagonist = antagonists of rat M1 muscarinic receptor | CHO-M1 cells, Fluo-4 calcium, ACh EC80 antagonist mode; hits give low values | B-score at 10 µM | 3.4% of 64,000 active;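 active = calcium fluorescence response, raw or row-and-column corrected B-score, differing from the plate sample mean either way at a set confidence level, mostly lower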
S1P3 ag = S1P3 (human) receptor agonism | S1P3 NFAT-BLA reporter cells, FRET ratio; relative to 1 µM S1P, basal subtracted | activation, % at 4.5 µM | 0.1% of 60,000 active | AID 373;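 active = activation above the screen-wide mean plus 3 SD, cut at about 4.5% in these data, passing the limit was not always enough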
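Assay system: stable CHO line with human S1P3, Gα16, NFAT-BLA reporter; Detection: FRET β-lactamase substrate fluorescence, excitation 405 nm, 460/535 nm emission ratio, background-subtracted; Read-out: percent activation versus median 1 µM S1P response, basal-subtracted, per plate; Incubation: cells plated overnight, compound 4 h 37 °C, substrate 2 h RT.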
SF-1 act = activators of human nuclear receptor SF-1 | Q13285 | CHO-K1 Gal4-SF-1 LBD luciferase reporter; % increase over DMSO SF-1-specific signal | activation, % at 10 µM | 1.9% of 65,000 active | AID 522;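 active = activation above the mean activation of all tested compounds plus 3 SD, cut at about 50% in these data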
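Material: Transient Gal4-SF-1 LBD reporter, CHO-K1 | Input: 4,000 cells/well | Dosing: One dose, 10 µM compound, 1% DMSO | Incubation: 20 h compound treatment, 37 °C | Detection: SteadyLite luciferase luminescence | Evaluation: Percent activation relative to DMSO median and mock-transfected background | Benchmarks: DMSO-treated SF-1-transfected cells as negative, DMSO-treated mock-transfected cells lacking SF-1 as background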
M1 agonist = M1 muscarinic receptor agonism. CHO-M1 cells, Fluo-4 calcium fluorescence, agonist mode; hits give high values. 3% of 64,000 active. B-score at 10 µM;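 active = fluorescence rise, raw or as B-score row- and column-corrected plate score, outside the 99.7% band of its plate's samples, either direction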
RORA act = activators of human nuclear receptor RORA; CHO-K1 Gal4-RORA LBD luciferase reporter, luminescence; percent increase over mock-subtracted basal signal; activation, % at 10 µM; 1.5% of 65,000 active; AID 560;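 active = activation above the mean of all tested compounds plus 3 SD, cut at about 49% in these data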;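 note: 0% = DMSO-treated RORA cells and 100% = added signal equal to DMSO minus mock-transfected cells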
Target sequence (P35398 whole entry, looked up, the tested form may be a part): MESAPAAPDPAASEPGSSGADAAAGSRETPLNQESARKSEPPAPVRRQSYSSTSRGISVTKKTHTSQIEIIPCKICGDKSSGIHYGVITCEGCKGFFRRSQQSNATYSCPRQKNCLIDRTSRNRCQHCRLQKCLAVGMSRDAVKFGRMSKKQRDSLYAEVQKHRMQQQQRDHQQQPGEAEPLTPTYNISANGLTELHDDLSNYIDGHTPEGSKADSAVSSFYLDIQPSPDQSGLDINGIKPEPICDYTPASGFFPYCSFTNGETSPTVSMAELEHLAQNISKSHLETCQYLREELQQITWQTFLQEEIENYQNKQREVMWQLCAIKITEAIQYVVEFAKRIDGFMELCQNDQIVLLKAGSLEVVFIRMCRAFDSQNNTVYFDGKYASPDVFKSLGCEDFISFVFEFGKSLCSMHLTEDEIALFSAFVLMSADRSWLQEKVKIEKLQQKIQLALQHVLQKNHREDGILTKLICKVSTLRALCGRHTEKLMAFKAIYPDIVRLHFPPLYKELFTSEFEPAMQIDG
Active calls of the source: *; x = no result given. In the library only some 8.8% were active in any assay of this set; here they are far more common.

SMILES	S1P1 ag-PAM	M1 antagonist	S1P3 ag	SF-1 act	M1 agonist	RORA act
COc1ccc(CCNC(=O)CSc2nnc(CNC(=O)c3ccccc3F)o2)cc1OC	x	0.0198	x	4.6	-0.052	-1.7
O=C(Nc1nc2ccccc2s1)C1CCCO1 (stereo not given)	-23.8	-0.19	-0.7	59.0*	-0.141	42.6
CCN(CC)S(=O)(=O)c1ccc(Nc2nc3ccccc3n3nnnc23)cc1	-39.5	0.212	-1.6	49.4	-0.784	70.2*
O=S(=O)(C/C(=C/CO)S(=O)(=O)c1ccccc1)c1ccccc1	82.3*	1.03	-1.6	-95.5	0.0885	-89.2
O=C1CN(C(=O)COC(=O)C2=COCCO2)c2ccccc2N1	-8.1	0.205	0.6	10.2	0.00697	-3.8
Nc1nonc1-c1noc(CCCN2C(=O)c3ccccc3C2=O)n1	-18.2	0.778	-0.3	49.5*	-0.0834	39.8
O=C1NC(c2cccs2)Nc2sc3c(c21)CCCC3 (stereo not given)	-9.8	0.118	-0.2	69.7*	-0.749	20.9
COc1ccc2c(c1OC)C(=O)N1c3ccccc3SC21 (stereo not given)	-19.6	-0.0137	-4.5	72.0*	-0.246	10.1
O=S1(=O)N=C(Nc2ccc(O)c(CN3CCCCC3)c2)c2ccccc21	-9.0	-0.00309	-0.5	-14.0	1.08	-3.7
COc1ccc(C2CC(=O)c3cnc(N4CCN(Cc5ccccc5)CC4)nc3C2)cc1 (stereo not given)	4.8	-0.103	-0.4	-8.4	-0.406	22.3
c1ccc(Cc2nnc3sc(-c4ccc5c(c4)OCO5)nn23)cc1	-31.7	0.0474	0.5	19.7	0.752	-2.4
Cn1c(=O)[nH]c(=O)c2c1nc(N1CCOCC1)n2CCCSc1ncccn1	-15.4	-0.723	-0.3	9.5	-0.0428	20.4
CCN1C(=O)NC(c2cc(Br)ccc2OC)C(C(=O)OC)=C1C (stereo not given)	6.4	0.118	-1.4	-20.8	-0.42	-4.6
O=C(c1cccnc1)N1CCN(C(=O)c2cccs2)CC1	x	0.092	-0.7	-5.2	1.93	1.3
CCOc1ccc(S(=O)(=O)Nc2cccc(Cl)c2)cc1	18.0	-0.559	-1.0	0.7	1.6	12.3
CCc1nnc(NC(=O)Nc2ccccc2OC)s1	-18.4	-0.0715	-0.7	13.1	-0.301	-14.6
C=CCn1c(-c2ccc(N)cc2)nc2ccccc21	7.7	-1.56	-0.3	56.9*	1.05	38.0
CCCCC(CC)C(=O)Nc1ccccc1C(=O)NC(C)C (stereo not given)	x	-0.298	-0.3	-4.5	-0.226	-11.0
N#Cc1c(C(F)(F)F)cc(-c2ccccc2)nc1SCc1nc(N)nc(N2CCOCC2)n1	-4.1	-0.185	-0.6	-12.5	0.17	-1.9
O=C(Nc1cnc2ccccc2c1)N1CCCCC1	-15.5	0.745	0.1	33.0	0.917	72.0*
O=C(CSc1nccn1Cc1ccccc1)Nc1nccs1	x	1.1	0.4	13.6	-0.096	57.1*
CSc1nsc(SCC(=O)Nc2ccccn2)n1	-17.4	-0.142	-0.9	8.4	-0.706	-5.4
c1ccc(Cc2nnc3sc(-c4ccc5c(c4)OCCO5)nn23)cc1	-27.5	-0.433	-0.4	55.0*	-0.482	38.0
COc1ccc(-c2csc(NC(=O)C3CCCO3)n2)cc1 (stereo not given)	-6.0	-0.69	-0.4	63.6*	-0.895	16.6
O=c1c2ccccc2nc2ccc(NCc3ccco3)nn12	-21.1	-0.0221	-0.9	8.9	-0.0189	53.2*
SMILES	S1P1 ag-PAM	M1 antagonist	S1P3 ag	SF-1 act	M1 agonist	RORA act
Cc1ccc(C(=O)Nc2sc3c(c2C(=O)O)CCCCC3)o1	31.3	-0.0994	-1.0	32.9	1.48	76.8*
CCC(NC(=O)c1ccccc1NC(=O)c1ccco1)C(=O)O (stereo not given)	6.4	-0.132	-0.3	0.3	0.447	3.6
O=C(Nc1nccs1)c1ccc(S(=O)(=O)NCc2cccs2)cc1	19.1	-0.425	-0.7	16.2	-1.39	15.7
CCOc1ccc(NC(=O)CSc2nnc(C)n2CCCOC)cc1	5.6	1.13	-1.2	-5.1	-0.694	-16.9
COc1ccc(NC(=O)Nc2cccc(C)n2)cc1	-9.1	0.0476	-0.5	64.1*	-0.161	28.2
Cn1c(SCc2ccccc2)nnc1-c1cccs1	-17.4	0.933	-0.2	57.1*	2.33	49.6*
Cc1ccc2nsnc2c1S(=O)(=O)N(Cc1cc2cccc(C)c2[nH]c1=O)CC1CCCO1 (stereo not given)	-4.3	-3.17*	-0.9	0.3	13*	-5.7
COc1ccc(OCC(=O)Nc2ccc(S(=O)(=O)N3CCOCC3)cc2)cc1	-33.3	1.29	-0.1	-6.1	-0.0924	-2.8
COC(=O)c1ccc(COC(=O)c2ccc(-n3cnnn3)cc2)o1	3.7	-0.0678	-1.0	21.8	-0.0267	13.1
O=C(Nc1ccc(C(=O)Oc2ccccc2)c(O)c1)c1ccco1	34.1	x	-1.7	16.1	x	-0.2
O=c1[nH]c(=O)n(Cc2ccccc2)c2c1CCC2	-22.2	-0.0368	-0.1	-10.7	0.0202	-8.1
COc1ccc(OC)c(C(=O)CSc2nc3c(c(=O)n(C)c(=O)n3C)n2C(C)C)c1	-28.3	0.0686	-1.2	-8.8	-1.5	8.4
CCn1c(-c2ccc(N)cc2)nc2ccccc21	3.3	1.24	0.9	37.2	0.499	49.9*
Cc1ccc(Nc2ncnc3nc[nH]c23)cc1Cl	6.4	0.28	0.0	43.4	-0.808	66.9*
O=C(CCCc1cccs1)Nc1nc2c(s1)CCCC2	-35.2	-0.449	-0.5	73.2*	0.459	37.1
Nc1c(C(=O)NCCN2CCOCC2)c2nc3ccccc3nc2n1-c1ccc2c(c1)OCO2	-13.3	0.00783	0.2	-7.2	-0.142	54.8*
CCOC(=O)C1=C(N)OC2=C(C(=O)CCC2)C1c1ccccc1OCC (stereo not given)	13.9	0.0926	19.0*	0.7	0.237	-12.9
COc1cc(SC)ccc1C(=O)Nc1ccon1	x	0.928*	-1.0	28.0	0.312	27.2
Clc1ccc2nc(CSc3nc4ccccc4o3)cn2c1	-18.0	0.836	-1.9	50.2*	0.569	13.3
CCCC(C(=O)NC1CCCC1)N(Cc1cccs1)C(=O)c1snc(C(N)=O)c1N (stereo not given)	-29.9	-0.815	-1.2	-15.1	4.07*	-12.2
O=C(CN1CCN(C(c2ccccc2)c2ccccc2)CC1)NC(=O)NCc1ccco1	22.3	-0.507	0.1	16.4	-3.17*	-2.3
O=C(Nc1sc2c(c1C(=O)O)CCCC2)c1cccs1	36.4	-0.00542	-1.0	53.9*	0.333	67.1*
